Published values gathered from unrelated publications.
Protocols differ between the studies behind these lines.
gag-pol reverse transcriptase: Gag-Pol polyprotein, reverse transcriptase (gag-pol, Human immunodeficiency virus 1, UniProt P03366)
gyrA: DNA gyrase subunit A (gyrA, Escherichia coli K-12, UniProt P0AES4)
PDE2A: cGMP-dependent 3',5'-cyclic phosphodiesterase (PDE2A, Homo sapiens, UniProt O00408)

SMILES	target	assay	conditions	IC50
O=C(Nc1cccc2[nH]ccc12)c1ccccc1	Alpha-synuclein, monomer (SNCA, Homo sapiens, UniProt P37840)	amyloid aggregation, inhibitor, fluorescence		~12900 nM
N#Cc1ccc(Nc2nc(N)cc(Oc3ccc(-c4ccc(C#N)cc4)c(F)c3F)n2)cc1	gag-pol reverse transcriptase	enzyme activity, inhibitor		30 nM
Cc1cc(C)cc(S(=O)(=O)c2c(C(=O)NCCCNS(=O)(=O)c3cccc(F)c3)[nH]c3ccc(Cl)cc23)c1	gag-pol reverse transcriptase	enzyme activity, inhibitor, ELISA		130 nM
N#Cc1ccc(Nc2nc(N)cc(Oc3ccc(-c4ccccc4C#N)cc3F)n2)cc1	gag-pol reverse transcriptase	enzyme activity, inhibitor		100 nM
N=C(N)NC(=O)c1nc(Cl)c(N)nc1N	delm-1 (Caenorhabditis elegans, UniProt O45402)	ion current, two-electrode voltage clamp	oocytes	120000 nM
CC(C)Oc1c(NC(=O)c2ccc(NC(=O)[C@H](CC(N)=O)NC(=O)c3ccc(NC(=O)c4ccc(C#N)cc4)cc3)cc2)ccc(C(=O)NC2CCNCC2)c1O	gyrA	enzyme activity, inhibitor		500 nM
Cc1cc(C)cc(S(=O)(=O)c2c(C(=O)NCCNS(=O)(=O)c3ccccc3)[nH]c3ccc(Cl)cc23)c1	gag-pol reverse transcriptase	enzyme activity, inhibitor, ELISA		55 nM
CC(C)c1cccc2c(-c3ccccc3)cc(-c3ccc(-c4ccc(C(=O)O)cc4)[nH]3)nc12	Retinoic acid receptor alpha (RARA, Homo sapiens, UniProt P10276)	reporter gene, antagonist		15 nM
CC(=O)N[C@@H]1[C@@H](O)[C@H](O)[C@@H](CO)S[C@@H]1OP(=O)(O)OP(=O)(O)OC[C@H]1O[C@@H](n2ccc(=O)[nH]c2=O)[C@H](O)[C@@H]1O	UDP-N-acetylglucosamine--peptide N-acetylglucosaminyltransferase 110 kDa subunit (OGT, Homo sapiens, UniProt O15294)	enzyme activity, inhibitor		78800 nM
Cc1cc(C)cc(S(=O)(=O)c2c(C(=O)NCCNS(=O)(=O)c3cccc(F)c3)[nH]c3ccc(Cl)cc23)c1	gag-pol reverse transcriptase	enzyme activity, inhibitor, ELISA		83 nM
N#Cc1ccc(Nc2nc(N)cc(Oc3ccc(-c4ccc(F)cc4)cc3F)n2)cc1	gag-pol reverse transcriptase	enzyme activity, inhibitor		60 nM
CC(C)Oc1c(NC(=O)c2ccc(NC(=O)[C@H](CC(N)=O)NC(=O)c3ccc(C#Cc4ccc(C#N)cc4)cc3)cc2)ccc(C(=O)Nc2ccc(C(=O)O)cc2)c1O	gyrA	enzyme activity, inhibitor		500 nM
CCn1ncc2c1-c1cnc(N)c(c1)O[C@H](C)c1cc(F)ccc1-c1nn(C)nc1C2	STE20-like serine/threonine-protein kinase (SLK, Homo sapiens, UniProt Q9H2G2)	enzyme activity, inhibitor, radiometric		336 nM
CN1CCN(c2ccc(Nc3ncc4cc(C#N)c(=O)n(C5CCCC5)c4n3)cc2)CC1	Serine/threonine-protein kinase WNK2 (WNK2, Homo sapiens, UniProt Q9Y3S1)	enzyme activity, inhibitor		> 10000 nM
N#Cc1ccc(Nc2nc(N)cc(Oc3ccc(-c4ccc(C#N)cc4)cc3F)n2)cc1	gag-pol reverse transcriptase	enzyme activity, inhibitor		30 nM
Nc1ncnc2c1c(Cc1cccc3ccccc13)nn2CC1CCNCC1	Tyrosine-protein kinase ABL1 (ABL1, Homo sapiens, UniProt P00519)	enzyme activity, inhibitor		> 20000 nM
COc1ccc2c(Oc3ccc4c(C(=O)Nc5ccccc5N)cccc4c3)ccnc2c1	cAMP-dependent protein kinase catalytic subunit alpha (PRKACA, Homo sapiens, UniProt P17612)	enzyme activity, inhibitor		> 500 nM
CC(C)Oc1c(NC(=O)c2ccc(NC(=O)[C@H](CC(N)=O)NC(=O)c3ccc(NC(=O)c4ccc5c(c4)COC5=O)cc3)cc2)ccc(C(=O)Nc2ccc(C(=O)O)cc2)c1O	gyrA	enzyme activity, inhibitor		1400 nM
Cc1cc(/C=C/C#N)cc(C)c1Nc1ccnc(Nc2ccc(C#N)cc2)n1	gag-pol reverse transcriptase	enzyme activity, inhibitor		14 nM
Cc1cc(C)cc(S(=O)(=O)c2c(C(=O)NCCNS(=O)(=O)c3ccc(Cl)cc3)[nH]c3ccc(Cl)cc23)c1	gag-pol reverse transcriptase	enzyme activity, inhibitor, ELISA		55 nM
Cc1cc(C(=O)Nc2ccc(C(=O)N[C@@H](CC(N)=O)C(=O)Nc3ccc(C(=O)Nc4ccc(C(=O)Nc5ccc(C(=O)O)cc5)c(O)c4OC(C)C)cc3)cc2)ccc1C#N	gyrA	enzyme activity, inhibitor		1600 nM

SMILES	target	assay	conditions	IC50
N#Cc1ccc(Nc2nc(N)cc(Oc3ccc(-c4ccc(F)cc4)cc3)n2)cc1	gag-pol reverse transcriptase	enzyme activity, inhibitor		200 nM
CC(C)Oc1c(NC(=O)c2ccc(NC(=O)[C@H](CC(N)=O)NC(=O)c3ccc(NC(=O)CCc4ccc(C#N)cc4)cc3)cc2)ccc(C(=O)Nc2ccc(C(=O)O)cc2)c1O	gyrA	enzyme activity, inhibitor		1000 nM
COc1cc(C[C@H]2C(=O)OC[C@@H]2Cc2ccc(OC)c(OC)c2)ccc1O	PDE2A	enzyme activity, inhibitor		> 20000 nM
CCCC(CCC)C(=O)O	Aldo-keto reductase family 1 member A1 (AKR1A1, Homo sapiens, UniProt P14550)	enzyme activity, inhibitor, absorbance	pH 6.2	53200 nM
CC(C)Oc1c(NC(=O)c2ccc(NC(=O)[C@H](CC(N)=O)NC(=O)c3ccc(NC(=O)c4ccc(C#N)nc4)cc3)cc2)ccc(C(=O)Nc2ccc(C(=O)O)cc2)c1O	gyrA	enzyme activity, inhibitor		500 nM
Cc1ccc(S(=O)(=O)NCCNC(=O)c2[nH]c3ccc(Cl)cc3c2S(=O)(=O)c2cc(C)cc(C)c2)cc1	gag-pol reverse transcriptase	enzyme activity, inhibitor, ELISA		75 nM
N#Cc1ccc(Nc2nc(N)cc(Oc3c(F)cc(-c4ccc(C#N)cc4)cc3F)n2)cc1	gag-pol reverse transcriptase	enzyme activity, inhibitor		20 nM
C[C@H]1Oc2cc(cnc2N)-c2c(nn(C)c2C#N)CN(C)C(=O)c2ccc(F)cc21	Protein-tyrosine kinase 2-beta (PTK2B, Homo sapiens, UniProt Q14289)	enzyme activity, inhibitor, radiometric		5.9 nM
O=C1NC(=O)/C(=C/c2ccc(OCCNc3nc4c(cnn4C4CCCC4)c(=O)[nH]3)c(F)c2)S1	PDE2A	enzyme activity, inhibitor		58 nM
N#Cc1ccc(Nc2nc(N)cc(Oc3ccc(-c4ccc(C#N)cc4)cc3C#N)n2)cc1	gag-pol reverse transcriptase	enzyme activity, inhibitor		30 nM
C/C(=C\c1ccc(C#N)cc1)C(=O)Nc1ccc(C(=O)N[C@@H](CC(N)=O)C(=O)Nc2ccc(C(=O)Nc3ccc(C(=O)Nc4ccc(C(=O)O)cc4)c(O)c3OC(C)C)cc2)cc1	gyrA	enzyme activity, inhibitor		200 nM
Cc1cc(C)cc(S(=O)(=O)c2c(C(=O)NCCCNS(=O)(=O)c3cccs3)[nH]c3ccc(Cl)cc23)c1	gag-pol reverse transcriptase	enzyme activity, inhibitor, ELISA		190 nM
COc1ccc(-c2oc3ncnc(NCc4ccccc4)c3c2-c2ccc(OC)cc2)cc1	Receptor tyrosine-protein kinase erbB-2 (ERBB2, Homo sapiens, UniProt P04626)	enzyme activity, inhibitor, radiometric		4600 nM
CC1(C)C(/C=C/C=C2/N(CCCc3ccccc3)c3ccc(Cl)cc3C2(C)C)=[N+](CCCc2ccccc2)c2ccc(Cl)cc21	Protein arginine N-methyltransferase 6 (PRMT6, Homo sapiens, UniProt Q96LA8)	enzyme activity, inhibitor, radiometric		1660 nM
Cc1ccc(S(=O)(=O)NCCCNC(=O)c2[nH]c3ccc(Cl)cc3c2S(=O)(=O)c2cc(C)cc(C)c2)cc1	gag-pol reverse transcriptase	enzyme activity, inhibitor, ELISA		160 nM
CC(C)Oc1c(NC(=O)c2ccc(NC(=O)[C@H](CC(N)=O)NC(=O)c3ccc(NC(=O)c4ccc(C#N)cn4)cc3)cc2)ccc(C(=O)Nc2ccc(C(=O)O)cc2)c1O	gyrA	enzyme activity, inhibitor		900 nM
CCOCc1nc(O)c(-c2nnc(Cc3ccc(Cl)cn3)o2)c(O)c1-c1c(OC)cccc1OC	Alpha-2A adrenergic receptor (ADRA2A, Homo sapiens, UniProt P08913)	ligand displacement, radioligand		> 30000 nM
CS(=O)(=O)/C(C#N)=C/c1cccn1S(=O)(=O)c1c(F)c(F)c(F)c(F)c1F	Protein phosphatase methylesterase 1 (Homo sapiens, UniProt Q9Y570)	enzyme activity, inhibitor		> 20000 nM
Cc1cc(C)cc(S(=O)(=O)c2c(C(=O)NCCCCCNS(=O)(=O)c3ccc(Cl)cc3)[nH]c3ccc(Cl)cc23)c1	gag-pol reverse transcriptase	enzyme activity, inhibitor, ELISA		120 nM
COc1ncc(CNc2c(CO)cnc3c(C4CC4)cc(C#N)cc23)cc1Cl	PDE2A	enzyme activity, inhibitor		> 10000 nM
